# ChEMBL document CHEMBL1131069 (J Med Chem, 1998)
# Active and inactive are the calls of the source. The calls are words filed in the database; no cut-off is given here.
# Tests used:
# [1] = test system: Mus musculus; assay: Anticonvulsant activity determined at 30 minutes after the administration of compound using MES test.(++= signify activity at 100 mg/kg); assay type: functional, organism-based; parameters: dose 100 mg/kg
# Outline: (§1)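 Male CF-1 albino mice (18-25 g) dosed intraperitoneally at 30, 100 or 300 mg/kg. Protection against maximal electroshock-induced seizures was scored 30 min or 4 h after dosing.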
# [2] = test system: Rattus norvegicus; assay: Anticonvulsant activity was determined in rats at a dose of 30 mg/kg after 1 hour by MES test. (++ denotes activity in 25-50% of administered animals).; assay type: functional, organism-based; parameters: dose 30 mg/kg
# [3] = test system: Rattus norvegicus; assay: Anticonvulsant activity was determined in rats at a dose of 30 mg/kg after 2 hour by MES test. (+ denotes activity in 0-25% of administered animals).; assay type: functional, organism-based; parameters: dose 30 mg/kg
# [4] = Apparent IC50 value by [3H]batrachotoxinin-A-20-alpha-benzoate-binding test performed in rat brain synaptosomes; assay type: subcellular
# Outline: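 Rat brain synaptosomes, about 400 µg protein per assay, incubated 2 h at 37 °C, pH 7.4, in choline chloride/HEPES/glucose/KCl medium with 10 nM [³H]batrachotoxinin-A-20α-benzoate and scorpion venom. Stopped with cold-free choline chloride/HEPES/CaCl₂/MgSO₄ washes, filtered on GF/B, bound radioactivity counted. Protein by Bradford. Apparent IC50 from quadruplicate measurements, mean ± SD.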
# [5] = Neurotoxicity determined at 30 minutes after the administration of compound by rotarod test.(- denotes activity at 300 mg/kg); assay type: toxicity, organism-based; parameters: dose 300 mg/kg; details: mouse, in vivo, 0.5 h
# Outline: (§2)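 Male CF-1 mice dosed ip at 30, 100 or 300 mg/kg and tested 30 min or 4 h later on a 1-in. knurled rod turning at 6 rpm. A deficit was failure to stay on the rod for 1 min in each of three trials. Coding: ++ 100, + 300 mg/kg; - means none at 300 mg/kg.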
# [6] = Neurotoxicity determined at 4 hours after the administration of compound by rotarod test(- denotes activity at 300 mg/kg); assay type: toxicity, organism-based; parameters: dose 300 mg/kg; details: mouse, in vivo; outline: as §2
# [7] = test system: Rattus norvegicus; assay: Anticonvulsant ED50 activity by MES test in rats dosed orally; assay type: functional; details: po
# Outline: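 Male Sprague-Dawley rats (100-150 g) dosed orally. ED50 is the dose protecting 50% of animals against maximal electroshock-induced seizures. […]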
# [8] = test system: Mus musculus; assay: Anticonvulsant activity determined at 30 minutes after the administration of compound using MES test. (+ = signify activity at 300 mg/kg); assay type: functional, organism-based; parameters: dose 300 mg/kg; outline: as §1
# [9] = Neurotoxicity determined at 30 minutes after the administration of compound by rotarod test.(+ = signify activity at 300 mg/kg); assay type: toxicity, organism-based; parameters: dose 300 mg/kg; details: mouse, in vivo, 0.5 h; outline: as §2
# [10] = Neurotoxicity determined at 4 hours after the administration of compound by rotarod test (+ = signify activity at 300 mg/kg); assay type: toxicity, organism-based; parameters: dose 300 mg/kg; details: mouse, in vivo; outline: as §2
# [11] = (§3) Toxicity was determined in rats at a dose of 30 mg/kg after 4 hour. (- denotes no activity in administered animals).; assay type: organism-based; parameters: dose 30 mg/kg; details: rat, in vivo
# Outline: (§4)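 Male Sprague-Dawley rats given a single oral dose of 30 mg/kg and assessed for toxicity 4 h after dosing, with at least four animals per time point. Score is the fraction of animals affected (+ 0-25%); - means no toxicity.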
# [12] = test system: Mus musculus; assay: Anticonvulsant activity determined at 30 minutes after the administration of compound using MES test. (++= signify activity at 100 mg/kg); assay type: functional, organism-based; parameters: dose 100 mg/kg; outline: as §1
# [13] = test system: Mus musculus; assay: Anticonvulsant activity determined at 4 hours after the administration of compound using MES test.(++= signify activity at 100 mg/kg); assay type: functional, organism-based; parameters: dose 100 mg/kg; outline: as §1
# [14] = test system: Rattus norvegicus; assay: Anticonvulsant activity was determined in rats at a dose of 30 mg/kg after 1 hour by MES test. (+ denotes activity in 0-25% of administered animals).; assay type: functional, organism-based; parameters: dose 30 mg/kg
# [15] = test system: Rattus norvegicus; assay: Anticonvulsant activity was determined in rats at a dose of 30 mg/kg after 4 hour by MES test. (+ denotes activity in 0-25% of administered animals).; assay type: functional, organism-based; parameters: dose 30 mg/kg
# [16] = test system: Rattus norvegicus; assay: Toxicity was determined in rats at a dose of 30 mg/kg after 4 hour. (+ denotes activity in 0-25% of administered animals).; assay type: functional, organism-based; parameters: dose 30 mg/kg; outline: as §4
# [17] = Neurotoxicity determined at 4 hours after the administration of compound by rotarod test (- denotes activity at 300 mg/kg); assay type: toxicity, organism-based; parameters: dose 300 mg/kg; details: mouse, in vivo; outline: as §2
# [18] = test system: Rattus norvegicus; assay: Anticonvulsant activity was determined in rats at a dose of 30 mg/kg after 4 hour by MES test. (++++ denotes activity in 75-100% of administered animals); assay type: functional, organism-based; parameters: dose 30 mg/kg
# [19] = test system: Rattus norvegicus; assay: Anticonvulsant activity was determined in rats at a dose of 30 mg/kg after 15 minutes by MES test. (++++ denotes activity in 75-100% of administered animals); assay type: functional, organism-based; parameters: dose 30 mg/kg
# [20] = test system: Mus musculus; assay: Anticonvulsant activity determined at 4 hours after the administration of compound using MES test.(+ = signify activity at 300 mg/kg); assay type: functional, organism-based; parameters: dose 300 mg/kg; outline: as §1
# [21] = test system: Rattus norvegicus; assay: Anticonvulsant activity was determined in rats at a dose of 30 mg/kg after 4 hour by MES test. (++ denotes activity in 25-50% of administered animals).; assay type: functional, organism-based; parameters: dose 30 mg/kg
# [22] = test system: Mus musculus; assay: Anticonvulsant activity determined at 4 hours after the administration of compound using MES test. (++= signify activity at 100 mg/kg); assay type: functional, organism-based; parameters: dose 100 mg/kg; outline: as §1
# [23] = Neurotoxicity determined at 30 minutes after the administration of compound by rotarod test. (+ = signify activity at 300 mg/kg); assay type: toxicity, organism-based; parameters: dose 300 mg/kg; details: mouse, in vivo, 0.5 h; outline: as §2
# [24] = Toxicity was determined in rats at a dose of 30 mg/kg after 4 hour (- denotes no activity in administered animals).; assay type: organism-based; parameters: dose 30 mg/kg; details: rat, in vivo; outline: as §4
# [25] = test system: Mus musculus; assay: Anticonvulsant activity determined at 30 minutes after the administration of compound using MES test. (+++ = activity at 30 mg/kg); assay type: functional, organism-based; parameters: dose 30 mg/kg; outline: as §1
# [26] = test system: Mus musculus; assay: Anticonvulsant activity determined at 30 minutes after the administration of compound using sc Ptz test. (+++ = activity at 30 mg/kg); assay type: functional, organism-based; parameters: dose 30 mg/kg
# Outline: (§5)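 Male CF-1 mice (18-25 g) dosed ip at 30, 100 or 300 mg/kg. Pentylenetetrazol in 0.9% NaCl was injected sc at 0.01 mL/g. Tests were run 30 min or 4 h after dosing.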
# [27] = test system: Mus musculus; assay: Anticonvulsant activity determined at 4 hours after the administration of compound using sc Ptz test. (- denotes activity at 300 mg/kg); assay type: functional, organism-based; parameters: dose 300 mg/kg; outline: as §5
# [28] = test system: Rattus norvegicus; assay: Anticonvulsant activity was determined in rats at a dose of 30 mg/kg after 1 hour by MES test. (++++ denotes activity in 75-100% of administered animals); assay type: functional, organism-based; parameters: dose 30 mg/kg
# [29] = test system: Rattus norvegicus; assay: Anticonvulsant activity was determined in rats at a dose of 30 mg/kg after 2 hour by MES test. (++++ denotes activity in 75-100% of administered animals); assay type: functional, organism-based; parameters: dose 30 mg/kg
# [30] = test system: Rattus norvegicus; assay: Anticonvulsant activity was determined in rats at a dose of 30 mg/kg after 30 minutes by MES test. (++++ denotes activity in 75-100% of administered animals); assay type: functional, organism-based; parameters: dose 30 mg/kg
# [31] = test system: Rattus norvegicus; assay: as §3; assay type: functional, organism-based; parameters: dose 30 mg/kg; outline: as §4
# [32] = Neurotoxicity determined at 30 minutes after the administration of compound by rotarod test.(++= signify activity at 100 mg/kg); assay type: toxicity, organism-based; parameters: dose 100 mg/kg; details: mouse, in vivo, 0.5 h; outline: as §2
# [33] = Neurotoxicity determined at 4 hours after the administration of compound by rotarod test (++= signify activity at 100 mg/kg); assay type: toxicity, organism-based; parameters: dose 100 mg/kg; details: mouse, in vivo; outline: as §2
# [34] = test system: Mus musculus; assay: Anticonvulsant activity determined at 4 hours after the administration of compound using sc Ptz test.(+ = signify activity at 300 mg/kg); assay type: functional, organism-based; parameters: dose 300 mg/kg; outline: as §5
# [35] = Neurotoxicity determined at 4 hours after the administration of compound by rotarod test(+ = signify activity at 300 mg/kg); assay type: toxicity, organism-based; parameters: dose 300 mg/kg; details: mouse, in vivo; outline: as §2
smiles,measurement,setting,value
Cc1cccc(C)c1N1C(=O)c2ccccc2C1=O,Activity,[1],activity in 0-25% of administered animals
same,Activity,[2],activity in 0-25% of administered animals
same,Activity,[3],activity in 0-25% of administered animals
same,IC50,[4],161000 nM
same,Activity,[5],activity in 0-25% of administered animals
same,Activity,[6],activity in 0-25% of administered animals
same,ED50,[7],231 µmol/kg
CC1(C)CC(NC(=O)c2ccc([N+](=O)[O-])cc2)CC(C)(C)N1,Activity,[8],signifies activity at 300 mg/kg
same,IC50,[4],25800 nM
same,Activity,[9],signifies activity at 300 mg/kg
same,Activity,[10],signifies activity at 300 mg/kg
same,Activity,[11],signifies activity at 300 mg/kg
same,ED50,[7],> 650 µmol/kg
Cc1cccc(C)c1N1C(=O)c2ccc(O)cc2C1=O,Activity,[12],activity in 0-25% of administered animals
same,Activity,[13],activity in 0-25% of administered animals
same,Activity,[14],activity in 0-25% of administered animals
same,Activity,[15],activity in 0-25% of administered animals
same,Activity,[16],activity in 0-25% of administered animals
same,IC50,[4],1860 nM
same,Activity,[5],activity in 0-25% of administered animals
same,Activity,[17],activity in 0-25% of administered animals
same,ED50,[7],369 µmol/kg
Cc1cccc(C)c1NC(=O)c1ccc(N)cc1 [AMELTOLIDE],Activity,[13],Activity at 300 mg/kg
same,Activity,[18],++
same,Activity,[19],++
same,Activity,[5],Activity at 300 mg/kg
same,Activity,[6],Activity at 300 mg/kg
same,Activity,[11],Activity at 300 mg/kg
same,ED50,[7],135 µmol/kg
O=C1NC(=O)C(c2ccccc2)(c2ccccc2)N1 [PHENYTOIN],IC50,[4],860 nM
same,ED50,[7],121 µmol/kg
Cc1ccc(N)c(C)c1N1C(=O)c2ccccc2C1=O,Activity,[20],signifies activity at 300 mg/kg
Cc1cccc(C)c1N1C(=O)c2ccc(Cl)cc2C1=O,Activity,[1],activity in 0-25% of administered animals
same,Activity,[13],activity in 0-25% of administered animals
same,Activity,[3],activity in 0-25% of administered animals
same,Activity,[21],activity in 0-25% of administered animals
same,IC50,[4],47800 nM
same,Activity,[9],activity in 0-25% of administered animals
same,Activity,[17],activity in 0-25% of administered animals
same,ED50,[7],354 µmol/kg
Cc1cccc(C)c1NC(=O)c1ccc([N+](=O)[O-])cc1,Activity,[22],Activity at 300 mg/kg
same,Activity,[19],++
same,IC50,[4],250 nM
same,Activity,[23],Activity at 300 mg/kg
same,Activity,[17],Activity at 300 mg/kg
same,Activity,[11],Activity at 300 mg/kg
same,ED50,[7],52.3 µmol/kg
Cc1cccc(C)c1NC(=O)c1ccc(O)cc1,Activity,[13],activity in 0-25% of administered animals
same,Activity,[2],activity in 0-25% of administered animals
same,Activity,[3],activity in 0-25% of administered animals
same,Activity,[15],activity in 0-25% of administered animals
same,IC50,[4],350 nM
same,Activity,[5],activity in 0-25% of administered animals
same,Activity,[6],activity in 0-25% of administered animals
same,Activity,[24],activity in 0-25% of administered animals
same,ED50,[7],284 µmol/kg
Cc1cccc(C)c1N1C(=O)c2ccc(N)cc2C1=O,Activity,[25],Active
same,Activity,[26],Active
same,Activity,[13],Active
same,Activity,[27],inactive
same,Activity,[28],Active
same,Activity,[29],Active
same,Activity,[30],Active
same,Activity,[21],Weak activity
same,Activity,[19],Active
same,Activity,[31],Not toxic
same,IC50,[4],110 nM
same,Activity,[32],Active
same,Activity,[33],Active
same,ED50,[7],25.3 µmol/kg
Cc1cccc(C)c1N1C(=O)c2ccc([N+](=O)[O-])cc2C1=O,Activity,[12],Activity at 300 mg/kg
same,Activity,[13],Activity at 300 mg/kg
same,Activity,[34],Activity at 300 mg/kg
same,Activity,[28],++
same,Activity,[18],++
same,IC50,[4],184000 nM
same,Activity,[5],Activity at 300 mg/kg
same,Activity,[35],Activity at 300 mg/kg
same,ED50,[7],131 µmol/kg
